How the values were obtained:
[1] = Cmax in Long-Evans rat brain at 10 mg/kg, po measured up to 24 hrs by LC/MS/MS analysis; assay type: ADME, organism-based; set-up: dose 10 mg/kg, route oral; conditions: in vivo
[2] = Cmax in Long-Evans rat plasma at 10 mg/kg, po measured up to 24 hrs by LC/MS/MS analysis; assay type: ADME, organism-based; set-up: dose 10 mg/kg, route oral
[3] = target: T1, 5-hydroxytryptamine receptor 1A (Homo sapiens) (UniProt P08908); assay: Agonist activity at 5-HT1A receptor (unknown origin) assessed as stimulation of [35S]GTPgammaS binding relative to control; assay type: functional
T1 sequence (whole entry): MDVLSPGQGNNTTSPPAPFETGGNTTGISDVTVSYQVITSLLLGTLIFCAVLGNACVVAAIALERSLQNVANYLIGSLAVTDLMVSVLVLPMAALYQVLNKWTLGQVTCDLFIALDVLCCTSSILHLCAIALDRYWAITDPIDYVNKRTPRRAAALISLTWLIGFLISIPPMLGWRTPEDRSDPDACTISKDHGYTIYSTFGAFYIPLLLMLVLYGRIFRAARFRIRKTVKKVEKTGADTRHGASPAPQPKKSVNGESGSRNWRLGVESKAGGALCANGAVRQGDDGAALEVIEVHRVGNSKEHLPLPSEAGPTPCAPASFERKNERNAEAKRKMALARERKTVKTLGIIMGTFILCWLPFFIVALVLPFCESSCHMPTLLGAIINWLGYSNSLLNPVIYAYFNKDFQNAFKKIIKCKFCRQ

[4] = AUC (0 to t) in Long-Evans rat brain at 10 mg/kg, po measured up to 24 hrs by LC/MS/MS analysis; assay type: ADME, organism-based; conditions: in vivo
[5] = Metabolic stability in rat liver microsomes assessed as parent compound remaining at 10 uM measured after 60 mins in presence of NADPH regenerating system by LC/MS/MS analysis; assay type: ADME, Microsome; conditions: read-out: Stability
How it was run: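 Compound at 10 μM final was incubated with rat liver microsomes at 0.5 mg/mL in 100 mM potassium phosphate, pH 7.4, with an NADPH regenerating system. Buprenorphine served as positive control. Parent disappearance was followed by LC/MS/MS, and percent remaining was reported at 60 min. Reactions were run in triplicate.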

[6] = Tmax in Long-Evans rat plasma at 10 mg/kg, po measured up to 24 hrs by LC/MS/MS analysis; assay type: ADME, organism-based
[7] = Tmax in Long-Evans rat brain at 10 mg/kg, po measured up to 24 hrs by LC/MS/MS analysis; assay type: ADME, organism-based
[8] = target: T2, 5-hydroxytryptamine receptor 2C (Homo sapiens, UniProt P28335); assay: Displacement of [125I] DOI from 5HT2C receptor (unknown origin)
T2 sequence (P28335 whole entry): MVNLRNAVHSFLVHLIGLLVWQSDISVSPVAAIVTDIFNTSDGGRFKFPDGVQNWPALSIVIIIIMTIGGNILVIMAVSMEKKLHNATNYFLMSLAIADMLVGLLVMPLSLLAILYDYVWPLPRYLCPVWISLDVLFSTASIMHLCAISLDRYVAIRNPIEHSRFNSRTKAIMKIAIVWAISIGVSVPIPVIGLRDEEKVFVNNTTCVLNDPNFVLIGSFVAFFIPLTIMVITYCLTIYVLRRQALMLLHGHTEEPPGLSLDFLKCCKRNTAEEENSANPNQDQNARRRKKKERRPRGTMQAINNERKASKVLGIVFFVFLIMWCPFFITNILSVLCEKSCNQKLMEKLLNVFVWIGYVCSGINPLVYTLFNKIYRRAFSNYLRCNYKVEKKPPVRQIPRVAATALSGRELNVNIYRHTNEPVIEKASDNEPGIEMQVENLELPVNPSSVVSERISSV

Homo sapiens = organism: Homo sapiens; assay: Selectivity ratio of Ki for displacement of [3H]N-methylspiperone from human D2L receptor expressed in HEK293 cell membranes to Ki for displacement of [3H]N-methylspiperone from human D3 receptor expressed in HEK293 cell membranes
D(3) dopamine receptor [9] = target: T3, D(3) dopamine receptor (Homo sapiens, UniProt P35462); assay: Agonist activity at human D3 receptor expressed in CHO cells assessed as stimulation of quinpirole-induced mitogenesis relative to control; assay type: cell-based; set-up: concentration or dose not given beside the values
T3 sequence (P35462 whole entry): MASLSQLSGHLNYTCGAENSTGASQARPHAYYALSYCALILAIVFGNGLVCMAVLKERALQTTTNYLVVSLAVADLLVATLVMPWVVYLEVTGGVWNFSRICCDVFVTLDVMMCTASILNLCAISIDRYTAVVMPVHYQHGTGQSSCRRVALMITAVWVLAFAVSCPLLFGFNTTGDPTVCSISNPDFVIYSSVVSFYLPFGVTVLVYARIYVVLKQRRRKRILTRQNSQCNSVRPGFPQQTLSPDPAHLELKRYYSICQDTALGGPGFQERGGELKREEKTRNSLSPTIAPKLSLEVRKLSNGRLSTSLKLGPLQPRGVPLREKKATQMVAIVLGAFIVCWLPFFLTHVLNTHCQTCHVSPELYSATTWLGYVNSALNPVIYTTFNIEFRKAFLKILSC

D(3) dopamine receptor [10] = target: T3, D(3) dopamine receptor; assay: Agonist activity at human D3 receptor expressed in CHO cells assessed as stimulation of quinpirole-induced mitogenesis; assay type: cell-based
[11] = AUC (0 to t) in Long-Evans rat plasma at 10 mg/kg, po measured up to 24 hrs by LC/MS/MS analysis; assay type: ADME, organism-based; set-up: time < 24 hr, dose 10 mg/kg, route oral
D(2) dopamine receptor = D(2) dopamine receptor (Homo sapiens, UniProt P14416); assay: Displacement of [3H]N-methylspiperone from human D2L receptor expressed in HEK293 cell membranes measured after 60 mins by scintillation counting method
D(2) dopamine receptor, sequence (P14416 whole entry): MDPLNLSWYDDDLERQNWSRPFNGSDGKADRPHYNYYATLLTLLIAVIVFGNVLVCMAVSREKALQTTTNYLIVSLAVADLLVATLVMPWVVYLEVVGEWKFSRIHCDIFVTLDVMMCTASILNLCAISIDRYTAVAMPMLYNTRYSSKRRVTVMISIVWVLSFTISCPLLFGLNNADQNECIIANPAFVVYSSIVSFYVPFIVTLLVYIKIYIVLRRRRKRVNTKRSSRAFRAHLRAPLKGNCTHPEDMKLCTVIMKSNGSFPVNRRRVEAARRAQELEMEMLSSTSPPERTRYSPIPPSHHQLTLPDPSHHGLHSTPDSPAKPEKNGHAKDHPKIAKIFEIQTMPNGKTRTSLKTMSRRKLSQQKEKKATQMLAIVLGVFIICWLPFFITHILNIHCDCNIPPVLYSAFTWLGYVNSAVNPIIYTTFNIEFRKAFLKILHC
How it was run: (§1)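 Membranes from HEK293 cells stably expressing human D2L or D3 were used at 20 μg protein/well in EBSS buffer, pH 7.4, with 0.4 nM [3H]N-methylspiperone. Compounds were run as 10 half-log dilutions in triplicate for 1 h at rt, with nonspecific binding defined by 10 μM (+)-butaclamol. Reactions were filtered onto GF/B and counted by scintillation.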

D(3) dopamine receptor [12] = target: T3, D(3) dopamine receptor; assay: Displacement of [3H]N-methylspiperone from human D3 receptor expressed in HEK293 cell membranes measured after 60 mins by scintillation counting method; how it was run: as §1

Row | remaining at 1 h, 10 µM [5] [%] | Activity (D(3) dopamine receptor [9]) [%] | Structure (SMILES) | Ratio Ki (Homo sapiens) | further results
1 | 57 to 86 |  | CCc1cccc(N2CCN(C[C@H](O)CCNC(=O)c3cc4ccccc4[nH]3)CC2)c1Cl |  | Cmax [1]: 3850 pmol/g; Cmax [2]: 291 to 306 nM; Activity [3]: 74%; AUCt [4]: 21600 pmol·h/g; Tmax [6]: 2 h; Tmax [7]: 2 h
2 | 75 | 2.7 | CCc1cc(Cl)c(OC)c(N2CCN(CC(F)CCNC(=O)c3cc4ccccc4[nH]3)CC2)c1 (racemic) | 746 | Ki [8]: > 8.9 µM; EC50 (D(3) dopamine receptor [10]): > 5.4 µM
3 |  |  | CCc1cc(Cl)c(OC)c(N2CCN(CC(O)CCNC(=O)c3ccc4c(c3)OCO4)CC2)c1 (stereo not drawn) | 15 | 
4 | 34 | 15.5 | CCc1cccc(N2CCN(CC(F)CCNC(=O)c3cc4ccccc4o3)CC2)c1Cl (stereo not drawn) | 134 | Activity [3]: 43%; EC50 (D(3) dopamine receptor [10]): > 7.5 µM
5 | 57 to 70 |  | CCc1cc(Cl)c(OC)c(N2CCN(C[C@H](F)CCNC(=O)c3cc4ccccc4[nH]3)CC2)c1 | 1650 | 
6 | 57 to 70 |  | CCc1cc(Cl)c(OC)c(N2CCN(C[C@@H](F)CCNC(=O)c3cc4ccccc4[nH]3)CC2)c1 | 535 | 
7 | 12 | 5.1 | CCc1cc(Cl)c(OC)c(N2CCN(CC(F)CCNC(=O)c3cc4ccccc4o3)CC2)c1 (stereo not drawn) | 108 | EC50 (D(3) dopamine receptor [10]): > 4 µM
8 | 57 to 86 | 17.7 | CCc1cc(Cl)c(OC)c(N2CCN(C[C@H](O)CCNC(=O)c3cc4ccccc4[nH]3)CC2)c1 |  | Cmax [1]: 1796.6 pmol/g; AUCt [4]: 8412 pmol·h/g; Tmax [7]: 4 h; AUC(0-t) at 24 h [11]: 2.2 µM·h
9 | 57 to 86 |  | CCc1cccc(N2CCN(C[C@@H](O)CCNC(=O)c3cc4ccccc4[nH]3)CC2)c1Cl |  | Cmax [1]: 2670 to 3670 pmol/g; Activity [3]: 69%; AUCt [4]: 16665 pmol·h/g; Tmax [6]: 2 h; Tmax [7]: 2 h
10 | 57 to 70 |  | CCc1cccc(N2CCN(C[C@@H](F)CCNC(=O)c3cc4ccccc4[nH]3)CC2)c1Cl | 1060 | 
11 | 57 to 86 | 17 | CCc1cc(Cl)c(OC)c(N2CCN(C[C@@H](O)CCNC(=O)c3cc4ccccc4[nH]3)CC2)c1 |  | Cmax [1]: 959.9 pmol/g; AUCt [4]: 4360 pmol·h/g; Tmax [7]: 4 h; AUC(0-t) at 24 h [11]: 1.07 µM·h
12 | 57 to 70 |  | CCc1cccc(N2CCN(C[C@H](F)CCNC(=O)c3cc4ccccc4[nH]3)CC2)c1Cl | 215 | 
13 |  |  | CCc1cc2c(cc1N1CCN(CC(O)CCNC(=O)c3cc4ccccc4o3)CC1)OCO2 (stereo not drawn) | 61 | 
14 | 57 to 86 |  | CCc1cc(Cl)c(OC)c(N2CCN(CC(O)CCNC(=O)c3cc4ccccc4[nH]3)CC2)c1 (racemic) |  | 
15 | 57 to 86 |  | CCc1cccc(N2CCN(CC(O)CCNC(=O)c3cc4ccccc4[nH]3)CC2)c1Cl (racemic) |  | 
16 |  |  | CCc1cccc(N2CCN(CC(O)CCNC(=O)c3ccc4c(c3)OCO4)CC2)c1Cl (stereo not drawn) | 140 | Ki (D(2) dopamine receptor): 0.424 µM; Ki (D(3) dopamine receptor [12]): 0.00302 µM
17 | 38 | 5.4 | CCc1cccc(N2CCN(CC(F)CCNC(=O)c3cc4ccccc4[nH]3)CC2)c1Cl (racemic) | 327 | EC50 (D(3) dopamine receptor [10]): > 6.8 µM

— ChEMBL document CHEMBL4414587 (J Med Chem, 2019)
